Source: ChEMBL document CHEMBL4041505, “Synthesis, SAR and pharmacological characterization of novel anthraquinone cation compounds as potential anticancer agents” (Eur J Med Chem, 2017)

Legend:
[1] = test system: A-375; assay: Cytotoxicity against human A375 cells measured after 24 hrs by MTT assay; format: functional, cell-based; conditions: A-375, 24 h
How it was run: (§1)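 Cells were kept in RPMI 1640 with 10% FBS, penicillin and streptomycin at 37°C in 5% CO2. Seeding was given for A375 only, at 1×10^4/well. After 24 h, cells were exposed to compounds for 24 h; compounds were dissolved in DMSO and diluted in medium containing 0.1% DMSO. Cells were washed, given 5 mg/mL MTT for 4 h, and formazan was dissolved in DMSO and read at 492 nm. Three independent experiments were run in triplicate, with IC50 taken from viability curves.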

[2] = Cytotoxicity against HELF cells measured after 24 hrs by MTT assay; format: cell-based; conditions: Homo sapiens; how it was run: as §1
[3] = test system: BGC-823; assay: Cytotoxicity against human BGC823 cells measured after 24 hrs by MTT assay; format: functional, cell-based; conditions: BGC-823, 24 h; how it was run: as §1
[4] = test system: HepG2; assay: Cytotoxicity against human HepG2 cells measured after 24 hrs by MTT assay; format: functional, cell-based; conditions: HepG2, 24 h; how it was run: as §1
[5] = test system: HeLa; assay: Induction of apoptosis in human HeLa cells assessed as late apoptotic cells at 1 uM measured after 24 hrs by Annexin V-FITC/propidium iodide staining based flow cytometry (reference value: 0.058 %); format: functional
[6] = test system: A-375; assay: Induction of apoptosis in human A375 cells assessed as increase in intracellular ROS production at 2 uM measured after 24 hrs by DCF-DA fluorescence dye based flow cytometry relative to control; format: functional
How it was run: (§2)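 A375 cells were exposed to treatments for 24 h and washed with PBS. They were loaded with 20 µM DCF-DA in serum-free DMEM at 37°C for 30 min, washed with ice-cold PBS and harvested. Mean DCF fluorescence was measured by flow cytometry as the ROS level; n=3, mean±SD, relative to untreated cells.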

[7] = test system: A-375; assay: Induction of apoptosis in human A375 cells assessed as decrease in mitochondrial membrane potential at 4 uM measured after 30 mins by DiOC6 dye based flow cytometry relative to control; format: functional; design: scale not given: the % may be the effect or the level left
How it was run: (§3)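 A375 cells were treated at 0, 1, 2 or 4 μM, then loaded with 50 nM DiOC6 in serum-free DMEM at 37°C for 30 min. Cells were washed twice with ice-cold PBS, harvested and analysed by flow cytometry. ΔΨm is expressed as percent change versus untreated cells, as mean±SD of three determinations.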

[8] = test system: A-375; assay: Induction of apoptosis in human A375 cells assessed as increase in intracellular ROS production measured after 24 hrs by DCF-DA fluorescence dye based flow cytometry; format: functional, cell-based; how it was run: as §2
[9] = Drug uptake in mitochondria of human A375 cells at 2 uM measured after 24 hrs by Mito-Tracker Green staining based laser confocal microscopic analysis; format: ADME
How it was run: (§4)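 A375 cells were plated at 10^5 cells/mL for 24 h to about 70% confluence. They were exposed to 2 μM at 37°C for 24 h, washed, then stained with 100 nM Mito-Tracker Green (488 nm) for 30 min. After PBS washes, compound fluorescence (568 nm) and the mitochondrial stain were imaged by laser confocal microscopy.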

[10] = test system: A-375; assay: Induction of apoptosis in human A375 cells assessed as increase in P53 expression measured after 24 hrs by Western blot analysis; format: functional, cell-based
How it was run: (§5)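 A375 cells were treated for 24 h at 5 or 10 μM. Lysates were clarified at 12,000 g for 5 min at 4°C and protein measured by BCA. Equal protein was run on 10% SDS-PAGE and transferred to PVDF. Primary antibodies (1:1000) were applied overnight at 4°C, then secondary (1:5000) for 2 h at 37°C. Detection was by chemiluminescence with densitometry, GAPDH as internal reference.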

[11] = test system: A-375; assay: Induction of apoptosis in human A375 cells assessed as decrease in mitochondrial membrane potential at 1 uM measured after 30 mins by DiOC6 dye based flow cytometry relative to control; format: functional; design: scale not given: the % may be the effect or the level left; how it was run: as §3
[12] = test system: A-375; assay: Induction of apoptosis in human A375 cells assessed as loss of mitochondrial membrane potential measured after 30 mins by DiOC6 dye based flow cytometry; format: functional, cell-based; how it was run: as §3
[13] = test system: HeLa; assay: Induction of apoptosis in human HeLa cells assessed as early apoptotic cells at 1 uM measured after 24 hrs by Annexin V-FITC/propidium iodide staining based flow cytometry (reference value: 0.078 %); format: functional
[14] = test system: A-375; assay: Induction of apoptosis in human A375 cells assessed as increase in intracellular ROS production at 1 uM measured after 24 hrs by DCF-DA fluorescence dye based flow cytometry relative to control; format: functional; how it was run: as §2
[15] = test system: HeLa; assay: Induction of apoptosis in human HeLa cells assessed as live cells at 1 uM measured after 24 hrs by Annexin V-FITC/propidium iodide staining based flow cytometry (reference value: 99.9 %); format: functional
[16] = test system: HeLa; assay: Induction of apoptosis in human HeLa cells assessed as necrotic cells at 1 uM measured after 24 hrs by Annexin V-FITC/propidium iodide staining based flow cytometry relative to control; format: functional
[17] = test system: A-375; assay: Induction of apoptosis in human A375 cells assessed as chromatin condensation measured after 24 hrs by DAPI staining based fluorescence microscopic analysis; format: functional, cell-based
How it was run: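 A375 cells were treated with 1, 2 or 4 μM for 24 h, washed, and fixed in cold methanol:acetic acid (3:1) for 10 min. They were stained with 1 μg/mL DAPI at 37°C for 5 min and imaged by fluorescence microscopy at 364 nm, 400×, for nuclear morphology.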

[18] = Drug uptake in nucleus of human A375 cells at 2 uM measured after 24 hrs by Mito-Tracker Green staining based laser confocal microscopic analysis; format: ADME; how it was run: as §4
[19] = test system: A-375; assay: Induction of apoptosis in human A375 cells assessed as increase in caspase-3 expression measured after 24 hrs by Western blot analysis; format: functional, cell-based; how it was run: as §5
[20] = test system: HeLa; assay: Reduction in mitochondrial membrane potential in mitochondria isolated from human HeLa cells measured after 2 hrs by DiOC6 dye based HSFCM analysis; format: functional, cell-based
How it was run: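 Mitochondria isolated from HeLa cells were treated at 0, 1, 10, 50 or 100 µM for 2 h at 37°C and washed with MT buffer. They were stained with 500 nM DiOC6 for 15 min at 37°C, washed twice and resuspended in MT buffer. Analysis was on a laboratory-built high-sensitivity flow cytometer, recording median and mean green fluorescence against drug concentration.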

CCCCCCCCC[N+](C)(C)Cc1cc(O)c2c(c1)C(=O)c1cc(OC)cc(O)c1C2=O
IC50 [1]: 9.87 µM
IC50 [2]: 21.6 µM
IC50 [3]: 9.76 µM
IC50 [4]: 10.4 µM

CCCCCCCCCC[N+](C)(CCCCCCCCC)Cc1cc(O)c2c(c1)C(=O)c1cc(OC)cc(O)c1C2=O (stereo not given)
IC50 [1]: 2.2 µM
IC50 [2]: 9.56 µM
IC50 [3]: 3.85 µM
IC50 [4]: 3.97 µM

CCCCCCCC[N+](C)(CCCCCCCC)Cc1ccc2c(c1)C(=O)c1ccccc1C2=O
IC50 [2]: 8.46 µM
IC50 [4]: 2.08 µM

CC(=O)O[C@H]1C(=O)[C@@]2(C)[C@H]([C@H](OC(=O)c3ccccc3)[C@]3(O)C[C@H](OC(=O)[C@H](O)[C@@H](NC(=O)c4ccccc4)c4ccccc4)C(C)=C1C3(C)C)[C@]1(OC(C)=O)CO[C@@H]1C[C@@H]2O [PACLITAXEL]
IC50 [1]: 11.3 µM

Cc1cc(O)c2c(c1)C(=O)c1cc(O)cc(O)c1C2=O [EMODIN]
IC50 [1]: 44.9 µM
IC50 [2]: 46.3 µM
IC50 [3]: > 50 µM
IC50 [4]: > 50 µM

CCCCCCCCC[N+](C)(CCCCCCCC)Cc1cc(O)c2c(c1)C(=O)c1cc(OC)cc(O)c1C2=O.[Br-] (stereo not given)
Activity [5]: 60.8%
fold change (FC) [6]: 5.8
Activity [7]: 38%
Activity [8]: Dose-dependent effect
Drug uptake [9]: Active
Activity [10]: Dose-dependent effect
Activity [11]: 25%
Activity [12]: Dose-dependent effect
IC50 [1]: 1.39 µM
IC50 [2]: 9.65 µM
Activity [13]: 0.444%
fold change (FC) [14]: 2.7
Activity [15]: 3.73%
Activity [16]: 35%
Activity [17]: Dose-dependent effect
Drug uptake [18]: Not Active
IC50 [3]: 2.79 µM
Activity [19]: Dose-dependent effect
IC50 [4]: 4.12 µM
Activity [20]: Dose-dependent effect

CCCCCCCC[N+](C)(CCCCCCCC)Cc1cc(O)c2c(c1)Cc1cc(O)cc(O)c1C2=O
IC50 [2]: > 100 µM
IC50 [4]: > 100 µM

COCCOCC[N+](CCOCCOC)(CCOCCOC)Cc1cc(OC)c2c(c1)C(=O)c1cc(OC)cc(OC)c1C2=O
IC50 [1]: > 100 µM
IC50 [2]: > 100 µM
IC50 [3]: > 100 µM
IC50 [4]: > 100 µM

CCCCCCCCC[N+](C)(CCOCCOCCO)Cc1cc(OC)c2c(c1)C(=O)c1cc(OC)cc(OC)c1C2=O (stereo not given)
IC50 [1]: 28.9 µM
IC50 [2]: 40.4 µM
IC50 [3]: 32.7 µM
IC50 [4]: 37.7 µM

CCCCCCCC[N+](CCCCCCCC)(CCCCCCCC)Cc1cc(OC)c2c(c1)C(=O)c1cc(OC)cc(OC)c1C2=O
IC50 [1]: 3.46 µM
IC50 [2]: 4.5 µM
IC50 [3]: 5 µM
IC50 [4]: 5.45 µM

CCCCCCCCCC[N+](C)(CCCCCCCCCC)Cc1ccc2c(c1)C(=O)c1ccccc1C2=O
IC50 [2]: 5.84 µM
IC50 [4]: 1.57 µM

CCCCCCCCC[N+](C)(CCCCCCCCC)Cc1cc(O)c2c(c1)C(=O)c1cc(OC)cc(O)c1C2=O
IC50 [1]: 2.63 µM
IC50 [2]: 9.83 µM
IC50 [3]: 3.93 µM
IC50 [4]: 7.39 µM
